Experimental data from different studies.
Lines come from different studies, so protocols differ.
Read-out: binding
CREBBP bromodomain: CREB-binding protein, bromodomain (CREBBP, Homo sapiens, UniProt Q92793)
tspO A138F: tspO (Cereibacter sphaeroides, UniProt Q9RFC8, A138F)
PIK3CG: Phosphatidylinositol 4,5-bisphosphate 3-kinase catalytic subunit gamma isoform (PIK3CG, Homo sapiens, UniProt P48736)

For Cn1cc(C(=O)Nc2cccc(C(=O)O)c2)ccc1=O, the Kd was 4100 nM (CREBBP bromodomain; competition with immobilised ligand).
Nc1nc2c(ncn2[C@@H]2O[C@H](COP(=O)(O)OP(=O)(O)O)[C@@H](OP(=O)(O)OP(=O)(O)O)[C@H]2O)c(=O)[nH]1 gave a Kd of 52000 nM (gpmA (Escherichia coli, UniProt P62707); ITC).
For C=CC1=C(C)C2=Cc3c(C=C)c(C)c4[n]3[Fe]([Cl])[n]3c(c(C)c(CCC(=O)O)c3=CC3=NC(=C4)C(C)=C3CCC(=O)O)=CC1=N2, the Kd was 700 nM (tspO A138F; fluorescence).
CCOc1cc(-c2nncn2C)ccc1Nc1ncc2cc(C)nc(NCC(C)(C)C)c2n1 gave a Kd of over 10000 nM (Mitogen-activated protein kinase kinase kinase 15 (MAP3K15, Homo sapiens, UniProt Q6ZN16); competition with immobilised ligand).
The Kd of CCC(=O)N1CCC(C(=O)N(C)CC(=O)N2CCN(c3nc(-c4cnc(N)nc4C(F)F)nc(N4CCOCC4)n3)CC2)CC1 is reported as 16 nM (PIK3CG; competition with immobilised ligand).
For CC1=C(/C=C/C(C)=C/C=C/C(C)=C/C=O)C(C)(C)CCC1, the Kd was 894 nM (Cellular retinoic acid-binding protein 2 (CRABP2, Homo sapiens, UniProt P29373, L122E/R112E/R133K); fluorescence).
CCC(=O)N1CCC(C(=O)NCC(=O)N2CCN(c3nc(-c4cnc(N)nc4C(F)F)nc(N4CCOCC4)n3)CC2)CC1 has a Kd of 1.3 nM (PIK3CG; competition with immobilised ligand).
OC[C@H]1OC(O)[C@H](O)[C@@H](O)[C@@H]1O (some centres unmarked) has a Kd of 3260 nM (Nucleolar RNA helicase 2 (Homo sapiens, UniProt Q9NR30); MST).
With CCCc1cc(N=Nc2cc(S(=O)(=O)O)c(C)cc2C)ccc1O the Kd was 97000 nM (CREBBP bromodomain; fluorescence).
For Cc1cc2c(NC(=O)c3cccc(C(=O)O)c3)cccc2nn1, the Kd was 1100 nM (CREBBP bromodomain; competition with immobilised ligand).
C=CC1=C(C)c2cc3[nH]c(cc4nc(cc5[nH]c(cc1n2)c(C)c5CCC(=O)O)C(CCC(=O)O)=C4C)c(C)c3C=C has a Kd of 700 nM (tspO A138F; fluorescence).
